Results from ChEMBL document CHEMBL2417500, “Cytotoxic diterpenoid pseudodimers from the Korean sponge Phorbas gukhulensis” (J Nat Prod, 2013).

Legend:
A549 = experiment: Cytotoxicity against human A549 cells by MTT assay; assay type: functional; conditions: read-out: LC50 (the source's name)
How it was run: (§1)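 LC50 is the concentration giving a 50% drop in cell viability relative to untreated controls without inhibitor. It is read from dose–response curves for each sample and reported as mean ± SD of three independent experiments (n = 3).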

K562 [1] = experiment: Cytotoxicity against human K562 cells by MTT assay; assay type: functional; conditions: read-out: LC50 (the source's name); how it was run: as §1
[2] = biological target: Sodium/potassium-transporting ATPase; experiment: Inhibition of Na+/K+-ATPase (unknown origin); assay type: protein-complex assay, Homo sapiens
[3] = Inhibition of isocitrate lyase (unknown origin)
[4] = Inhibition of sortase A (unknown origin)
K562 [5] = experiment: Ratio of doxorubicin LC50 to compound LC50 for human K562 cells; assay type: functional

Q: Which CC50 (A549) does the source give for `COc1cccc2c1C(=O)c1c(O)c3c(c(O)c1C2=O)C[C@@](O)(C(=O)CO)C[C@@H]3O[C@H]1C[C@H](N)[C@H](O)[C@H](C)O1` [DOXORUBICIN] here?
A: 520 nM

Q: And the CC50 (K562 [1])?
A: 700 nM

Q: For `CC(=O)O[C@@H](C=O)[C@]1(C)CC[C@H](C(C)C)[C@@H]1c1cc([C@]2(O)Cc3cc(O)c(=O)c(C)c4c3[C@@H](O2)[C@H](O)[C@]2(C)CC[C@H](C(C)C)[C@H]42)cc(O)c(=O)c1C` [GUKULENIN A], which IC50 [2] is on record?
A: > 100000 nM

Q: What about the IC50 [3] of the same molecule?
A: > 100000 nM

Q: And the IC50 [4]?
A: > 100000 nM

Q: And the CC50 (A549)?
A: 320 nM

Q: What about the CC50 (K562 [1]) of the same molecule?
A: 260 nM

Q: Which results are given for `CC(=O)N[C@H](O)[C@H](O)[C@]1(C)CC[C@H](C(C)C)[C@@H]1c1cc([C@]2(O)Cc3cc(O)c(=O)c(C)c4c3[C@@H](O2)[C@H](O)[C@]2(C)CC[C@H](C(C)C)[C@H]42)cc(O)c(=O)c1C`?
A: IC50 [2]: > 100000 nM; IC50 [3]: > 100000 nM; IC50 [4]: > 100000 nM; CC50 (A549): 550 nM; CC50 (K562 [1]): 440 nM

Q: Which results are given for `Cc1c([C@H]2[C@@H](C(C)C)CC[C@@]2(C)C(=O)CNCCS(=O)(=O)O)cc([C@]2(O)Cc3cc(O)c(=O)c(C)c4c3[C@@H](O2)[C@H](O)[C@]2(C)CC[C@H](C(C)C)[C@H]42)cc(O)c1=O`?
A: IC50 [2]: > 100000 nM; IC50 [3]: > 100000 nM; IC50 [4]: > 100000 nM; CC50 (A549): 110 nM; CC50 (K562 [1]): 320 nM

Q: Which IC50 [2] does the source give for `CC(=O)O[C@@H](C=O)[C@]1(C)CC[C@H](C(C)C)[C@@H]1c1cc(/C(O)=C/c2cc(O)c(=O)c(C)c3c2[C@@H](O)[C@H](O)[C@]2(C)CC[C@H](C(C)C)[C@H]32)cc(O)c(=O)c1C` here?
A: > 100000 nM

Q: What about the IC50 [3] of the same molecule?
A: > 100000 nM

Q: What about the IC50 [4] of the same molecule?
A: > 100000 nM

Q: And the RatioLC50 (K562 [5])?
A: 17

Q: And the CC50 (A549)?
A: 380 nM

Q: And the CC50 (K562 [1])?
A: 40 nM

Q: For `CO[C@@H](NC(C)=O)[C@H](O)[C@]1(C)CC[C@H](C(C)C)[C@@H]1c1cc([C@]2(O)Cc3cc(O)c(=O)c(C)c4c3[C@@H](O2)[C@H](O)[C@]2(C)CC[C@H](C(C)C)[C@H]42)cc(O)c(=O)c1C`, which IC50 [2] is on record?
A: > 100000 nM

Q: And the IC50 [3]?
A: > 100000 nM

Q: And the IC50 [4]?
A: > 100000 nM

Q: And the CC50 (A549)?
A: 100 nM

Q: And the CC50 (K562 [1])?
A: 120 nM
